Experimental data as given in ChEMBL document CHEMBL5096172, “Tricyclic Triazoles as σ1 Receptor Antagonists for Treating Pain” (J Med Chem, 2021).

Experiments:
[1] = Clearance in wistar rat at 10 mg/kg, po by HPLC-MS/MS analysis relative to liver blood flow; assay type: ADME, organism-based; conditions: in vivo
Outline: (§1)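 Male Wistar rats (250−300 g, groups of 2) or male CD1 mice (25−30 g, groups of 16) dosed 10 mg/kg orally in 0.5% HPMC or 1 mg/kg iv in saline. Blood taken over time from saphenous vein or by intracardiac puncture into heparin tubes. Plasma spun at 4 °C, stored −80 °C, assayed by HPLC−MS/MS after protein precipitation. Noncompartmental analysis.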

[2] = Clearance in CD-1 mouse at 10 mg/kg, po by HPLC-MS/MS analysis relative to liver blood flow; assay type: ADME, organism-based; conditions: in vivo; outline: as §1

- CL [1]: 109%
- CL [2]: 65%
Compound: Cc1cc(OCCN2CCOCC2)nn1-c1ccc2ccccc2c1
